Reference: ChEMBL document CHEMBL4177755, “Combating Drug-Resistant Fungi with Novel Imperfectly Amphipathic Palindromic Peptides” (J Med Chem, 2018)
Converted amounts (≈) assume the structure as drawn.

What was measured:
Candida albicans [1] = assay: Fungicidal activity against fluconazole-resistant Candida albicans 17546 after 96 hrs; assay type: functional; conditions: Candida albicans, 17546, 96 h; read-out: MFC99.9
Summary of the method: (§1)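 After the 48 h, 28 °C broth microdilution in MOPS-buffered RPMI 1640 (inoculum (0.5−1) × 10^3 CFU/mL), 50 μL from each well was plated on YM agar for a further 48 h at 28 °C. MFC is the lowest concentration killing at least 99.9% of cells. Triplicate, three biological replicates.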

Escherichia coli [2] = assay: Antibacterial activity against Escherichia coli ATCC 25922 after 18 hrs in presence of FeCl3 by broth dilution method; assay type: functional; conditions: ATCC 25922, 18 h
[3] = Bactericidal activity against Salmonella pullorum ATCC 7913; assay type: functional, Salmonella enterica subsp. enterica serovar Pullorum; conditions: Salmonella enterica, read-out: MBC99.9
Summary of the method: (§2)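 Wells from the 24 h, 37 °C MHB microdilution plates (bacteria at a final (0.5−1) × 10^5 CFU/mL; peptide diluted in 0.2% BSA) were plated on agar and incubated overnight. MBC is the lowest concentration killing >99.9% of cells. Each test was reproduced at least 3 times.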

[4] = Cytotoxicity against HEK293T cells assessed as cell viability at 2 to 64 uM after 24 hrs by MTT assay relative to control; assay type: cell-based, HEK-293T; conditions: human, read-out: Activity
Summary of the method: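 MTT viability assay. RAW264.7 or HEK293T cells at (1.0−2.0) × 10^5 per well were exposed to a peptide concentration series for 24 h at 37 °C in 5% CO2. MTT was then added at 0.5 mg/mL final for 4 h; formazan was dissolved in DMSO and read at 570 nm. Results average three independent trials.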

[5] = test system: Staphylococcus epidermidis; assay: Antibacterial activity against Staphylococcus epidermidis ATCC 12228 after 24 hrs; assay type: functional; conditions: ATCC 12228, 24 h
Summary of the method: (§3)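 Broth microdilution. Mid-log bacteria in MHB at a final (0.5−1) × 10^5 CFU/mL were mixed with equal volumes of peptide serially diluted in 0.2% BSA. Plates were incubated 24 h at 37 °C and read at A492. MIC is the lowest concentration inhibiting 95% of growth. Each test was repeated at least 3 times.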

Candida albicans [6] = assay: Fungicidal activity against Candida albicans 14936 after 96 hrs; assay type: functional; conditions: Candida albicans, 14936, 96 h; read-out: MFC99.9; summary of the method: as §1
Candida parapsilosis [7] = assay: Fungicidal activity against Candida parapsilosis cgmcc 2.3989 after 96 hrs; assay type: functional; conditions: Lodderomyces parapsilosis, cgmcc 2.3989, 96 h; read-out: MFC99.9
Summary of the method: (§4)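 Wells from the 48 h, 28 °C RPMI 1640/MOPS microdilution plates were plated on YM agar and incubated a further 48 h at 28 °C. MFC is the lowest concentration killing at least 99.9% of cells. Run in triplicate with three biological replicates.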

Staphylococcus aureus [8] = assay: Bactericidal activity against Staphylococcus aureus ATCC 29213; assay type: functional; conditions: read-out: MBC99.9; summary of the method: as §2
Salmonella typhimurium [9] = assay: Bactericidal activity against Salmonella typhimurium ATCC 14028; assay type: functional, Salmonella enterica subsp. enterica serovar Typhimurium; conditions: Salmonella enterica, read-out: MBC99.9; summary of the method: as §2
Candida albicans [10] = assay: Antifungal activity against Candida albicans SP3903 after 48 hrs by broth microdilution method; assay type: functional; conditions: SP3903, 48 h
Summary of the method: (§5)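 Modified CLSI M27-A2 broth microdilution. Yeast at (0.5−1) × 10^3 CFU/mL in MOPS-buffered RPMI 1640 was mixed 1:1 with peptide serially diluted in 0.2% BSA and incubated 48 h at 28 °C. Absorbance was read at 492 nm; MIC is the lowest concentration inhibiting 95% of growth. Triplicate, three biological replicates.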

Escherichia coli [11] = assay: Antibacterial activity against Escherichia coli ATCC 25922 after 18 hrs in presence of MgCl2 by broth dilution method; assay type: functional; conditions: ATCC 25922, 18 h
Pichia kudriavzevii [12] = assay: Fungicidal activity against Candida krusei cgmcc 2.1857 after 96 hrs; assay type: functional; conditions: cgmcc 2.1857, 96 h, read-out: MFC99.9; summary of the method: as §4
Staphylococcus aureus [13] = assay: Antibacterial activity against Staphylococcus aureus ATCC 29213 after 24 hrs; assay type: functional; conditions: ATCC 29213, 24 h
Summary of the method: (§6)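 Modified NCCLS broth microdilution. Mid-log bacteria at (0.5−1) × 10^5 CFU/mL in MHB were mixed 1:1 with peptide serially diluted in 0.2% BSA and incubated 24 h at 37 °C. Absorbance was read at 492 nm; MIC is the lowest concentration inhibiting 95% of growth. At least 3 repeats.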

Candida albicans [14] = assay: Antifungal activity against fluconazole-resistant Candida albicans 56214 after 48 hrs by broth microdilution method; assay type: functional; conditions: Candida albicans, 56214, 48 h; summary of the method: as §5
Candida tropicalis = assay: Antifungal activity against Candida tropicalis cgmcc 2.1975 after 48 hrs by broth microdilution method; assay type: functional; conditions: cgmcc 2.1975, 48 h
Summary of the method: (§7)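 Modified CLSI M27-A2 broth microdilution. Yeast were suspended in MOPS-buffered RPMI 1640 at a final (0.5−1) × 10^3 CFU/mL and mixed 1:1 with peptide serially diluted in 0.2% BSA. Plates were incubated 48 h at 28 °C and read at A492. MIC is the lowest concentration giving 95% inhibition. Run in triplicate with three biological replicates.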

Candida albicans [15] = assay: Antifungal activity against Candida albicans cgmcc 2.2086 in presence of FeCl3 by broth dilution method; assay type: functional
Candida albicans [16] = assay: Antifungal activity against Candida albicans 14936 after 48 hrs by broth microdilution method; assay type: functional; conditions: Candida albicans, 14936, 48 h; summary of the method: as §5
Staphylococcus aureus [17] = assay: Antibacterial activity against methicillin-resistant Staphylococcus aureus ATCC 4330 after 24 hrs; assay type: functional; conditions: ATCC 4330, 24 h; summary of the method: as §6
Candida albicans [18] = assay: Antifungal activity against Candida albicans cgmcc 2.2086 in presence of MgCl2 by broth dilution method; assay type: functional
Candida albicans [19] = assay: Antifungal activity against Candida albicans cgmcc 2.2086 after 48 hrs by broth microdilution method; assay type: functional; conditions: cgmcc 2.2086, 48 h; summary of the method: as §5
Candida albicans [20] = assay: Fungicidal activity against Candida albicans SP3902 after 96 hrs; assay type: functional; conditions: SP3902, 96 h, read-out: MFC99.9; summary of the method: as §1
Candida albicans [21] = assay: Fungicidal activity against Candida albicans 58288 after 96 hrs; assay type: functional; conditions: Candida albicans, 58288, 96 h; read-out: MFC99.9; summary of the method: as §1
Pichia kudriavzevii [22] = assay: Antifungal activity against Candida krusei cgmcc 2.1857 after 48 hrs by broth microdilution method; assay type: functional; conditions: cgmcc 2.1857, 48 h; summary of the method: as §7
Salmonella typhimurium [23] = assay: Antibacterial activity against Salmonella typhimurium ATCC 14028 after 24 hrs; assay type: functional, Salmonella enterica subsp. enterica serovar Typhimurium; conditions: Salmonella enterica, ATCC 14028, 24 h; summary of the method: as §3
Candida albicans [24] = assay: Antifungal activity against Candida albicans 58288 after 48 hrs by broth microdilution method; assay type: functional; conditions: Candida albicans, 58288, 48 h; summary of the method: as §5
Candida albicans [25] = assay: Antifungal activity against Candida albicans cgmcc 2.2086 in presence of NH4Cl by broth dilution method; assay type: functional
Candida albicans [26] = assay: Antifungal activity against Candida albicans SP3876 after 48 hrs by broth microdilution method; assay type: functional; conditions: SP3876, 48 h; summary of the method: as §5
Escherichia coli [27] = assay: Antibacterial activity against Escherichia coli ATCC 25922 after 18 hrs in presence of ZnCl2 by broth dilution method; assay type: functional; conditions: ATCC 25922, 18 h
Candida albicans [28] = assay: Antifungal activity against Candida albicans SP3902 after 48 hrs by broth microdilution method; assay type: functional; conditions: SP3902, 48 h; summary of the method: as §5
Candida albicans [29] = assay: Antifungal activity against Candida albicans cgmcc 2.2086 in presence of CaCl2 by broth dilution method; assay type: functional
Candida parapsilosis [30] = assay: Antifungal activity against Candida parapsilosis cgmcc 2.3989 after 48 hrs by broth microdilution method; assay type: functional; conditions: Lodderomyces parapsilosis, cgmcc 2.3989, 48 h; summary of the method: as §7

Row | Molecule | MFC (Candida albicans [1]) [µM] | MBC [3] [µM] | MIC95 [5] [µM] | MFC (Candida albicans [6]) [µM] | MFC (Candida parapsilosis [7]) [µM] | MBC (Staphylococcus aureus [8]) [µM] | MBC (Salmonella typhimurium [9]) [µM] | MIC95 (Candida albicans [10]) [µM] | MFC (Pichia kudriavzevii [12]) [µM] | MIC95 (Staphylococcus aureus [13]) [µM] | MIC95 (Candida albicans [14]) [µM] | MIC95 (Candida tropicalis) [µM] | MIC (Candida albicans [15]) [µM] | MIC95 (Candida albicans [16]) [µM] | MIC95 (Staphylococcus aureus [17]) [µM] | MIC (Candida albicans [18]) [µM] | MIC95 (Candida albicans [19]) [µM] | MFC (Candida albicans [20]) [µM] | MFC (Candida albicans [21]) [µM] | MIC95 (Pichia kudriavzevii [22]) [µM] | other results
1 | H-RFRFFFRFR-NH2 | 4 | 8 | 4 | 8 | 32 | 8 | 8 | 4 | 4 | 4 | 8 | 2 | 8 | 8 | 4 | 16 | 8 | 4 | 16 | 4 | MIC (Escherichia coli [2]): 4 µM; viability at 24 h, up to 64 µM [4]: 70 to 80%; MIC (Escherichia coli [11]): 2 µM; MIC95 (Salmonella typhimurium [23]): 4 µM; MIC95 (Candida albicans [24]): 8 µM; MIC (Candida albicans [25]): 8 µM; MIC95 (Candida albicans [26]): 8 µM; MIC (Escherichia coli [27]): 4 µM; MIC95 (Candida albicans [28]): 4 µM; MIC (Candida albicans [29]): 64 µM; MIC95 (Candida parapsilosis [30]): 16 µM
2 | CC[C@H](C)[C@H](NC(=O)CN)C(=O)NCC(=O)N[C@@H](C)C(=O)N[C@H](C(=O)N[C@@H](CC(C)C)C(=O)N[C@@H](CCCCN)C(=O)N[C@H](C(=O)N[C@@H](CC(C)C)C(=O)N[C@H](C(=O)N[C@H](C(=O)NCC(=O)N[C@@H](CC(C)C)C(=O)N1CCC[C@H]1C(=O)N[C@@H](C)C(=O)N[C@@H](CC(C)C)C(=O)N[C@H](C(=O)N[C@@H](CO)C(=O)N[C@@H](Cc1c[nH]c2ccccc12)C(=O)N[C@H](C(=O)N[C@@H](CCCCN)C(=O)N[C@@H](CCCNC(=N)N)C(=O)N[C@@H](CCCCN)C(=O)N[C@@H](CCCNC(=N)N)C(=O)N[C@@H](CCC(N)=O)C(=O)N[C@@H](CCC(N)=O)C(N)=O)[C@@H](C)CC)[C@@H](C)CC)[C@@H](C)O)[C@@H](C)O)C(C)C)C(C)C [MELITTIN] | 8 (≈ 22.8 µg/mL) | 2 (≈ 5.69 µg/mL) | 0.5 (≈ 1.42 µg/mL) | 8 (≈ 22.8 µg/mL) | 2 (≈ 5.69 µg/mL) | 8 (≈ 22.8 µg/mL) | 2 (≈ 5.69 µg/mL) | 4 (≈ 11.4 µg/mL) | 4 (≈ 11.4 µg/mL) | 8 (≈ 22.8 µg/mL) | 4 (≈ 11.4 µg/mL) | 4 (≈ 11.4 µg/mL) | 4 | 4 (≈ 11.4 µg/mL) | 1 (≈ 2.85 µg/mL) | 4 | 4 (≈ 11.4 µg/mL) | 2 (≈ 5.69 µg/mL) | 4 (≈ 11.4 µg/mL) | 2 (≈ 5.69 µg/mL) | MIC95 (Salmonella typhimurium [23]): 1 µM (≈ 2.85 µg/mL); MIC95 (Candida albicans [24]): 4 µM (≈ 11.4 µg/mL); MIC (Candida albicans [25]): 4 µM; MIC95 (Candida albicans [26]): 4 µM (≈ 11.4 µg/mL); MIC95 (Candida albicans [28]): 2 µM (≈ 5.69 µg/mL); MIC (Candida albicans [29]): 8 µM; MIC95 (Candida parapsilosis [30]): 2 µM (≈ 5.69 µg/mL)
3 | H-RLLRRLRRLLR-NH2 | 16 | 32 | 4 | 8 | 16 | 16 | 16 | 4 | 8 | 4 | 8 | 2 | 8 | 8 | 8 | 32 | 8 | 8 | 16 | 4 | MIC (Escherichia coli [2]): 16 µM; viability at 24 h, up to 64 µM [4]: 70 to 80%; MIC (Escherichia coli [11]): 2 µM; MIC95 (Salmonella typhimurium [23]): 8 µM; MIC95 (Candida albicans [24]): 4 µM; MIC (Candida albicans [25]): 4 µM; MIC95 (Candida albicans [26]): 4 µM; MIC (Escherichia coli [27]): 8 µM; MIC95 (Candida albicans [28]): 4 µM; MIC (Candida albicans [29]): 8 µM; MIC95 (Candida parapsilosis [30]): 8 µM
4 | H-RWWRRWRRWWR-NH2 | 4 | 8 | 4 | 4 | 32 | 8 | 32 | 2 | 4 | 4 | 4 | 2 | 4 | 4 | 4 | 8 | 4 | 4 | 8 | 2 | MIC (Escherichia coli [2]): 16 µM; MIC (Escherichia coli [11]): 8 µM; MIC95 (Salmonella typhimurium [23]): 8 µM; MIC95 (Candida albicans [24]): 2 µM; MIC (Candida albicans [25]): 4 µM; MIC95 (Candida albicans [26]): 2 µM; MIC (Escherichia coli [27]): 16 µM; MIC95 (Candida albicans [28]): 4 µM; MIC (Candida albicans [29]): 8 µM; MIC95 (Candida parapsilosis [30]): 16 µM
